Structures are written as SMILES. Calls of active or inactive are those of the source. The rule behind the calls is not given here.

The test system of assay [1] is RAW264.7. The assay can be described thus: Inhibition of LPS-induced IL6 production in mouse RAW264.7 cells at 10 uM preincubated for 30 mins prior to LPS challenge measured after 24 hrs by ELISA. The format is functional. An outline of the steps: (§1)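 RAW 264.7 cells (ATCC) were grown in DMEM with 10% FBS and penicillin/streptomycin at 37 °C, 5% CO2. Cells were seeded at 400,000/well and incubated for 24 h, pretreated with compound for 30 min, then given 0.5 µg/mL LPS for 24 h. Medium TNF-α or IL-6 was measured by ELISA and normalized to total protein of viable cell pellets.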
A general note: In an ELISA, binding on a coated surface is turned into a signal by an enzyme label.

Assay [2] relates to RAW264.7. The assay can be described thus: Inhibition of LPS-induced TNF-alpha production in mouse RAW264.7 cells at 10 uM preincubated for 30 mins prior to LPS challenge measured after 24 hrs by ELISA. The format is functional. An outline of the steps:
as §1

Assay [3] relates to RAW264.7. The assay can be described thus: Inhibition of LPS-induced IL6 production in mouse RAW264.7 cells preincubated for 30 mins prior to LPS challenge measured after 24 hrs by ELISA. The format is functional, cell-based. An outline of the steps: as §1
In assay [4] the test system is RAW264.7. The assay can be described thus: Inhibition of LPS-induced TNF-alpha production in mouse RAW264.7 cells preincubated for 30 mins prior to LPS challenge measured after 24 hrs by ELISA. The format is functional, cell-based. An outline of the steps:
as §1

Where [5] appears, read: Mus musculus, RAW264.7, read-out: IC50.

In general, inhibition refers to the drop in the measured response relative to a control, in per cent. Regarding `CN1CCN(c2ccc(NC(=O)c3cc4cc([N+](=O)[O-])ccc4n3Cc3cccc(F)c3)cc2)CC1`, the inhibition at 10 µM in assay [1] amounted to 86.4%; in assay [2], 22.8%.

The term IC50 denotes the midpoint of a concentration-inhibition curve. As for `C=CC(=O)Nc1ccc2c(c1)cc(C(=O)Nc1ccc(N3CCN(C)CC3)cc1)n2Cc1ccc(C(F)(F)F)cc1`, the IC50 in assay [3] (setting [5]) is 6.28 µM; in assay [4] (setting [5]) it was 1.05 µM.

Consider `Cc1ccc(COc2ccc(NC(=O)c3cc4cc([N+](=O)[O-])ccc4[nH]3)cc2)cc1`, for which, in assay [1], the inhibition at 10 µM is 1.98%. Also, in assay [2], the inhibition entry is “inactive”.

Take `CN1CCN(c2ccc(NC(=O)c3cc4cc(NC(=O)CCl)ccc4n3Cc3ccc(C(F)(F)F)cc3)cc2)CC1`: the IC50 in assay [3] (setting [5]) turned out to be 2.99 µM; in assay [4] (setting [5]), 6.03 µM.

For the compound `CCOc1ccc(NC(=O)c2cc3cc([N+](=O)[O-])ccc3[nH]2)cc1`, the inhibition at 10 µM in assay [1] was determined as 41.1%; in assay [2], 33.8%.

Take `O=C(NCCc1ccccc1)c1cc2cc([N+](=O)[O-])ccc2[nH]1`: the inhibition at 10 µM in assay [1] was 8.71%; in assay [2], 2.58%.

Regarding `C=CCn1c(C(=O)Nc2ccc(N3CCN(C)CC3)cc2)cc2cc([N+](=O)[O-])ccc21`, the inhibition at 10 µM in assay [1] worked out at 58.2%; in assay [2], 12.7%.

As to `CN1CCN(c2ccc(NC(=O)c3cc4cc([N+](=O)[O-])ccc4[nH]3)cc2)CC1`, the values for the inhibition at 10 µM in assay [1] and in assay [2] were 91% and 62.5%, respectively.

With `O=C(Nc1ccc(OCc2ccccc2)c(Cl)c1)c1cc2cc([N+](=O)[O-])ccc2[nH]1`, in assay [1], 10 µM produced 21.5% inhibition. Further, the inhibition entry in assay [2] was “inactive”.

With `O=C(Nc1ccc(OCc2cccc(F)c2)cc1)c1cc2cc([N+](=O)[O-])ccc2[nH]1`, testing at 10 µM in assay [1] gave an inhibition of 4.42%. Further, the inhibition entry in assay [2] was “inactive”.

Turning to `COc1ccc(NC(=O)c2cc3cc([N+](=O)[O-])ccc3[nH]2)cc1`, the inhibition at 10 µM is 52.8% in assay [1] and 8.17% in assay [2].

For the compound `CN1CCN(c2ccc(NC(=O)c3cc4cc([N+](=O)[O-])ccc4n3Cc3ccc(Br)cc3)cc2)CC1`, the figures for the inhibition at 10 µM in assay [1] and in assay [2] were 93% and 31.1%, respectively.

Consider `O=C(Nc1ccc(N2CCOCC2)cc1)c1cc2cc([N+](=O)[O-])ccc2[nH]1`, for which the inhibition at 10 µM in assay [1] amounted to 38%; in assay [2], 18%.

In assay [1], `O=C(Nc1ccc(OCc2ccc(Cl)cc2)cc1)c1cc2cc([N+](=O)[O-])ccc2[nH]1` came in with an inhibition at 10 µM of 4.28%. Further, in assay [2], the inhibition result was “inactive”.

For the compound `CN1CCN(c2ccc(NC(=O)c3cc4cc([N+](=O)[O-])ccc4n3Cc3c(Cl)cccc3Cl)cc2)CC1`, the figures for the inhibition at 10 µM in assay [1] and in assay [2] were 93.3% and 52.7%, respectively.

With `COc1ccc(Cn2c(C(=O)Nc3ccc(N4CCN(C)CC4)cc3)cc3cc([N+](=O)[O-])ccc32)cc1`, the inhibition at 10 µM in assay [1] came to 64.3%; in assay [2] it was 41.4%.

Regarding `COc1cc(NC(=O)c2cc3cc([N+](=O)[O-])ccc3[nH]2)cc(OC)c1`, the results for the inhibition at 10 µM in assay [1] and in assay [2] were 31.3% and 17.2%, respectively.

In turn, `COc1cccc(COc2ccc(NC(=O)c3cc4cc([N+](=O)[O-])ccc4[nH]3)cc2Cl)c1` displayed an inhibition at 10 µM in assay [1] of 21.9%. Also, the inhibition entry in assay [2] is “inactive”.

With `COc1cc(COc2ccc(NC(=O)c3cc4cc([N+](=O)[O-])ccc4[nH]3)cc2Cl)cc(OC)c1`, the inhibition at 10 µM in assay [1] was determined as 29%; in assay [2] it was 7.67%.

With `O=C(Nc1ccc(OCc2c(Cl)cccc2Cl)c(Cl)c1)c1cc2cc([N+](=O)[O-])ccc2[nH]1`, the inhibition at 10 µM in assay [1] amounted to 29.8%. The inhibition entry in assay [2] was “inactive”.

Regarding `CC(C)=CCOc1ccc(NC(=O)c2cc3cc([N+](=O)[O-])ccc3[nH]2)cc1`, the inhibition at 10 µM in assay [1] is 56.5%; in assay [2], 38.6%.

For the compound `CN1CCN(c2ccc(NC(=O)c3cc4cc(NS(C)(=O)=O)ccc4n3Cc3ccc(C(F)(F)F)cc3)cc2)CC1`, the IC50 in assay [3] (setting [5]) worked out at 4.91 µM; in assay [4] (setting [5]), 1.97 µM.

Regarding `O=C(Nc1ccccc1)c1cc2cc([N+](=O)[O-])ccc2[nH]1`, the inhibition at 10 µM in assay [1] is 49.6%; in assay [2] it was 17.5%.

Regarding `COc1cc(NC(=O)c2cc3cc([N+](=O)[O-])ccc3[nH]2)cc(OC)c1OC`, the inhibition at 10 µM in assay [1] was found to be 62.3%; in assay [2], 45.8%.

Take `COc1ccc2c(c1)c(CC(=O)O)c(C)n2C(=O)c1ccc(Cl)cc1` [INDOMETHACIN]: the inhibition at 10 µM in assay [1] amounted to 53.6%; in assay [2], 24.1%.

On to `CN1CCN(c2ccc(NC(=O)c3cc4cc([N+](=O)[O-])ccc4n3Cc3ccc(Cl)cc3)cc2)CC1`, for which the results for the inhibition at 10 µM in assay [1] and in assay [2] were 97.2% and 67%, respectively.

In the case of `O=C(Nc1ccc(OCc2ccc(C(F)(F)F)cc2)c(Cl)c1)c1cc2cc([N+](=O)[O-])ccc2[nH]1`, in assay [1], the inhibition at 10 µM is 29.2%. The inhibition result in assay [2] is “inactive”.

For the compound `O=C(Nc1ccc(OCc2cccc(F)c2)c(Cl)c1)c1cc2cc([N+](=O)[O-])ccc2[nH]1`, the inhibition entry in assay [1] and in assay [2] was “inactive” throughout.

As for `CN1CCN(c2ccc(NC(=O)c3cc4cc(N)ccc4n3Cc3ccc(C(F)(F)F)cc3)cc2)CC1`, the IC50 result in assay [3] (raw264.7) and in assay [4] (raw264.7) was “Not Active” each time.

For the compound `Cc1ccc(C)c(COc2ccc(NC(=O)c3cc4cc([N+](=O)[O-])ccc4[nH]3)cc2Cl)c1`, the values for the inhibition at 10 µM in assay [1] and in assay [2] were 24.9% and 2.89%, respectively.

In the case of `CCC(=O)Nc1ccc2c(c1)cc(C(=O)Nc1ccc(N3CCN(C)CC3)cc1)n2Cc1ccc(C(F)(F)F)cc1`, the IC50 in assay [3] (setting [5]) worked out at 3.33 µM; in assay [4] (setting [5]), 4.1 µM.

As for `O=C(Nc1ccc(OCc2cc(F)cc(F)c2)cc1)c1cc2cc([N+](=O)[O-])ccc2[nH]1`, the inhibition at 10 µM in assay [1] is 11.2%. The inhibition entry in assay [2] is “inactive”.

As to `CN1CCN(c2ccc(NC(=O)c3cc4cc([N+](=O)[O-])ccc4n3Cc3ccc(C(F)(F)F)cc3)cc2)CC1`, the figures for the inhibition at 10 µM in assay [1] and in assay [2] were 98.7% and 75.1%, respectively. Besides, the IC50 in assay [3] (setting [5]) came to 5.09 µM; in assay [4] (setting [5]), 2.74 µM.

In the case of `COc1ccc(CCNC(=O)c2cc3cc([N+](=O)[O-])ccc3[nH]2)cc1`, the inhibition at 10 µM in assay [1] worked out at 11.8%; in assay [2] it was 9.75%.

Regarding `Cc1cc2cc(NC(=O)c3cc4cc([N+](=O)[O-])ccc4[nH]3)ccc2[nH]1`, the inhibition at 10 µM in assay [1] was determined as 37%; in assay [2] it was 7.53%.

In turn, `COc1ccc(COc2ccc(NC(=O)c3cc4cc([N+](=O)[O-])ccc4[nH]3)cc2Cl)cc1` yielded an inhibition at 10 µM in assay [1] of 24.8%. Further, in assay [2], the inhibition entry was “inactive”.

Turning to `CN1CCN(c2ccc(NC(=O)c3cc4cc([N+](=O)[O-])ccc4n3C)cc2)CC1`, the inhibition at 10 µM is 87.2% in assay [1] and 16% in assay [2].

For the origin of these results see ChEMBL document CHEMBL3822416, “Design, Synthesis, and Structure-Activity Relationship Study of Novel Indole-2-carboxamide Derivatives as Anti-inflammatory Agents for the Treatment of Sepsis” (J Med Chem, 2016).
